# Measured values of several laboratories.
# Protocols differ between the studies behind these lines.
# Target: Interleukin-1 receptor-associated kinase 4 (IRAK4, Homo sapiens, UniProt Q9NWZ3)
# One construct used (Q9NWZ3 1-460): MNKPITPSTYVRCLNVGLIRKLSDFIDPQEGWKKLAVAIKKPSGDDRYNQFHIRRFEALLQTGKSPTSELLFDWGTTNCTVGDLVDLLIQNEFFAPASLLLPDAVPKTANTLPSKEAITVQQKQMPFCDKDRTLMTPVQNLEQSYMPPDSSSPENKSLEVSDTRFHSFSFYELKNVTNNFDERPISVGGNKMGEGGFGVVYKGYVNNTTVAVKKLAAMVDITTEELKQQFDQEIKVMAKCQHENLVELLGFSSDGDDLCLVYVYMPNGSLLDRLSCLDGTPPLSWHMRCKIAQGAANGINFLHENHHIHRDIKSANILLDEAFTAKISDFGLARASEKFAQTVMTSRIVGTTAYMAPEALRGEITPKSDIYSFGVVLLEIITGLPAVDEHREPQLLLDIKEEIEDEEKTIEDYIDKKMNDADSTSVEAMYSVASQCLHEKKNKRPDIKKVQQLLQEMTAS
Structure (SMILES),assay,conditions,remaining binding
c1cnn2ncc(-c3ccnc(N4CCC45COC5)n3)c2c1,binding,1 µM,79%
CCN1CCN(Cc2ccc(C(=O)Nc3ccc(C)c(Oc4ccc5c(c4)CC(=O)N5)c3)cc2C(F)(F)F)CC1,"binding, competition with immobilised ligand",1 µM,84%
O=C(c1ccc(Nc2nccc(-c3cc4ccccc4s3)n2)cc1)N1CCC(N2CCCC2)CC1,"binding, competition with immobilised ligand",1 µM,100%
COc1ccnn2ncc(-c3ccnc(N(C)C)n3)c12,binding,1 µM,80%
O=C(c1ccc(Nc2ncc(Cl)c(-c3ccc(Cl)s3)n2)cc1)N1CCC(N2CCCC2)CC1,"binding, competition with immobilised ligand",1 µM,60%
CN(CCCC(F)(F)F)c1nccc(-c2cnn3ncccc23)n1,binding,1 µM,100%
c1cncc(-c2cccc(Nc3nccc(NC4CCCCC4)n3)c2)c1,"binding, competition with immobilised ligand",10 µM,34%
O=C(Nc1c[nH]nc1C(=O)NC1CCNCC1)c1cc(F)cc(F)c1,"binding, competition with immobilised ligand",1 µM,100%
O=C(NCCCC1CCCCC1)c1ccc(CNC(=O)c2cnn(-c3ccccc3)c2C(F)(F)F)cc1,"cell-free assay, competition with immobilised ligand",0.1 µM,100%
C[C@@H]1CCN(c2nccc(-c3cnn4ncccc34)n2)C1,binding,1 µM,100%
CCS(=O)(=O)c1cc2cc(C[C@](O)(CC(C)(C)c3ccc(F)cc3C(N)=O)C(F)(F)F)[nH]c2cn1,"cell-free assay, competition with immobilised ligand",1 µM,100%
Cc1cnn2ncc(-c3ccnc(N(C)C)n3)c2c1,binding,1 µM,100%
C[C@H](c1ccnc(Nc2nc3ccc(-c4cc(N(C)C)ncn4)cc3[nH]2)c1)N1CCN(C(=O)CC(F)(F)F)CC1,"cell-free assay, competition with immobilised ligand",0.1 µM,100%
CNC(=O)[C@@H]1CC[C@@H](n2c(-c3ccc4cnccc4c3)nc3ccc(C(=O)NCc4cccc(C(N)=O)c4)cc32)C1,"binding, competition with immobilised ligand",1 µM,100%
CN([C@@H]1CCc2c(CC(=O)O)c3cc(S(C)(=O)=O)ccc3n2C1)S(=O)(=O)c1ccc(F)cc1,"cell-free assay, competition with immobilised ligand",1 µM,95%
CN(C)c1ncc(F)c(-c2cnn3ncccc23)n1,binding,1 µM,69%
CNCc1ccccc1-c1csc([C@H](C)Nc2nc(C)nc3cc(OC)c(OC)cc23)c1,"cell-free assay, competition with immobilised ligand",1 µM,89%
COc1ncc2cc3ccccc3nc2c1C#N,"cell-free assay, competition with immobilised ligand",5 µM,97%
O=C1NC(c2ccccn2)Sc2ccccc21 (centres unmarked),"cell-free assay, competition with immobilised ligand",1 µM,100%
O=C(NCCCN1CCOCC1)c1ccc(Nc2nccc(-c3cc4ccccc4s3)n2)cc1,"binding, competition with immobilised ligand",1 µM,75%
